Experimental data: ChEMBL document CHEMBL1158936, “New avarone and avarol derivatives from the marine sponge Dysidea cinerea” (J Nat Prod, 1991)
Values after ≈ are worked out from the molar mass of the structure shown. Active and inactive are the calls of the source. The calls are words filed in the database; no cut-off is given here.

What was measured:
[1] = tested on: P388; test: Cytotoxicity against mouse P388 cells; assay type: functional, cell-based
Method in brief: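 P388 mouse leukemia cells; cytotoxicity reported as IC50 in μg/ml.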

[2] = tested on: Candida albicans; test: Antimicrobial activity against Candida albicans; assay type: functional
[3] = biological target: Human immunodeficiency virus type 1 reverse transcriptase (Human immunodeficiency virus 1) (UniProt Q72547); test: Inhibition of HIV1 reverse transcriptase

Question: How did the IC50 [1] turn out when `CC(=O)Oc1c(O)ccc(O)c1C[C@]1(C)[C@@H](C)CC[C@]2(C)C(C)=CCC[C@@H]12` was run?
Answer: The IC50 was under 0.6 µg/mL.

Question: And the MIC [2]?
Answer: Its MIC is 12.5 µg/mL (≈ 33.6 µM).

Question: And the Activity [3]?
Answer: Its Activity is “inactive”.

Question: What does the source list for `CC(=O)OC1=C(C[C@]2(C)[C@@H](C)CC[C@]3(C)C(C)=CCC[C@@H]23)C(=O)C=CC1=O`?
Answer: IC50 [1]: 10 µg/mL (≈ 27 µM); Activity [3]: inactive

Question: How did the IC50 [1] turn out when `CC1=CCC[C@H]2[C@](C)(CC3=CC(=O)C=C(O)C3=O)[C@@H](C)CC[C@]12C` was run?
Answer: Its IC50 is 0.6 µg/mL (≈ 1.83 µM).

Question: And the MIC [2]?
Answer: Its MIC is 12.5 µg/mL (≈ 38.1 µM).

Question: What about the Activity [3] of the same compound?
Answer: Its Activity is “Active”.

Question: Which results are given for `CC1=CCC[C@H]2[C@](C)(CC3=C(O)C(=O)C=C(O)C3=O)[C@@H](C)CC[C@]12C`?
Answer: IC50 [1]: 1.2 µg/mL (≈ 3.48 µM); MIC [2]: 50 µg/mL (≈ 145 µM); Activity [3]: Active

Question: What does the source list for `COC1=CC(=O)C(C[C@]2(C)[C@@H](C)CC[C@]3(C)C(C)=CCC[C@@H]23)=C(O)C1=O`?
Answer: IC50 [1]: > 20 µg/mL; Activity [3]: Active

Question: How did the Activity [3] turn out when `CC1=CCC[C@H]2[C@](C)(Cc3c(O)ccc(O)c3O)[C@@H](C)CC[C@]12C` was run?
Answer: Its Activity is “inactive”.
